Bioassay records from PubChem.
rCAG binder = binds r(CAG) RNA repeats | r(CAG) RNA repeat, TO-PRO-1 dye displacement fluorescence | inhibition, % at 3 µM | 1.3% of 370,000 active | AID 651821;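 active = inhibition above the plate cutoff, the mean of all test compounds on that plate plus 3 SD, cut at about 35% in these data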;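 note: 0% = DMSO alone and 100% = 100 µM mitoxantrone as full dye displacement; higher means more dye released from RNA so lower well fluorescence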
SIAE inh = human SIAE inhibition, primary screen | Q9HAT2 | SIAE FP-Rh probe binding, fluorescence polarization | inhibition, % at 9.66 µM | 0.69% of 370,000 active | AID 1053197;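 active = inhibition above a cutoff: mean of compounds within the control limits plus 3 SD of those, cut at about 17% in these data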;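 note: 0% = plate median of compound wells and 100% = probe without SIAE protein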
Target sequence (Q9HAT2 whole entry, looked up): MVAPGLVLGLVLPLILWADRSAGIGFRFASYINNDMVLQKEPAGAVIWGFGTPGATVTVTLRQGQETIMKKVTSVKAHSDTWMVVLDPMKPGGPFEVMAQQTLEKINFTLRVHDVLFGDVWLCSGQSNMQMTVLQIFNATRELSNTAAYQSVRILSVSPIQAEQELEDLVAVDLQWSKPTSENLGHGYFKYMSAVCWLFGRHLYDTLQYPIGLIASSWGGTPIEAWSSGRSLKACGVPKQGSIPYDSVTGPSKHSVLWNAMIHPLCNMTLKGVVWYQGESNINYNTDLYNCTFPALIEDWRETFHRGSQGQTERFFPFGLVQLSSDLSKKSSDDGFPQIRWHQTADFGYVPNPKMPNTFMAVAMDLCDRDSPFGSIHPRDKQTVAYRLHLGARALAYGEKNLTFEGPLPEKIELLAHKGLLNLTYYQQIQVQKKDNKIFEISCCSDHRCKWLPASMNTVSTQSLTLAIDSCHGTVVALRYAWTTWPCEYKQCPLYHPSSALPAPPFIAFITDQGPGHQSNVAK
TCR-CD3 inh = inhibitors of human TCR-CD3 interaction. inhibition, % at 9.4 µM. TAMRA-labeled TCR probe fluorescence, biochemical. AID 651800. 0.37% of 360,000 active;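 note: recombinant mutant TCR 2C K166C tagged with TAMRA read by polarization; 0% = receptor in buffer alone and 100% = receptor with positive control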
HTRA1 inh = blocks human HTRA1 serine peptidase; recombinant HTRA1, FP-rhodamine activity-based probe, fluorescence polarization; inhibition, % at 5.96 µM; 0.5% of 340,000 active; AID 504803; in the data active = inhibition above about 36%;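 note: 0% = enzyme with DMSO and 100% = wells lacking enzyme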
mABHD4 FP = inhibitors of mouse ABHD4 | Q8VD66 | purified mABHD4, FP-Rh probe fluorescence polarization | inhibition, % at 8.92 µM | 0.54% of 370,000 active;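 active = inhibition exceeding the mean over every tested compound plus 3 SD, cut at about 30% in these data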;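 note: 0% = plate median of compound wells and 100% = S159A mutant with DMSO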
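assay system = mABHD4 protein | compound dosing = single nominal dose of 8.92 µM, 0.89% DMSO final | read-out basis = percent inhibition of probe binding, normalized to plate controls | schedule = Enzyme–compound pre-incubation 45 min, then probe 60 min, both 25 °C | detection = fluorescence polarization, excitation 525 nm, emission 598 nm, BODIPY TMR filters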
BSA probe FL = counter-screen for TCR-CD3 interaction inhibitors: BSA probe. 10% of 1,200 active. TAMRA-labeled BSA probe fluorescence counterscreen. shares compounds with TCR-CD3 inh. inhibition, % at 9.4 µM; in the data active = inhibition above about 23%;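 note: 0% = buffer low control and 100% = reference high control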
TCR-CD3 inh conf = TCR-CD3 interaction inhibition, confirmation. shares compounds with TCR-CD3 inh. TAMRA-labeled TCR probe fluorescence binding assay. inhibition, % at 9.4 µM. 48% of 1,200 active. AID 652036
An asterisk follows results filed as active; i = inactive; / = not tested or not shown; + = active, no number; ! = not active in a repeat. Hits are enriched below; roughly 2.5% of the tested compounds scored in any of these assays. Cut-off read from the data, not from the text of the source, unless noted: active = inhibition above about 19%; inactive = the rest.

SMILES | rCAG binder | SIAE inh | TCR-CD3 inh | HTRA1 inh | mABHD4 FP | BSA probe FL | TCR-CD3 inh conf
Cc1ccc(C(=O)Nc2cccc(C(F)(F)F)c2)cc1NC(=O)c1c[nH]c2cc(C(F)(F)F)ccc2c1=O | 0 | -7 | 0 | 6 | 10 | / | /
NC(=O)[C@@H]1CC2(CC(c3cccc(NC(=O)CC(c4ccccc4)c4ccccc4)c3)=NO2)CN1C(=O)c1ccc(Cl)cc1 (stereo partly specified) | 23 | -69 | 35* | -109 | -76 | 8 | 20*
Cc1ccc(S(=O)(=O)CCC(=O)Oc2ccc3c(C)cc(=O)oc3c2)cc1 | -1 | 11 | 23* | -1 | 2 | -8 | 0
CCCS(=O)(=O)N1CCCC(C(=O)NCCCN(Cc2ccccc2)C(C)C)C1 (stereo unspecified) | -1 | 7 | 65* | 4 | -4 | -2 | 0
NC(=O)[C@@H]1CC2(CC(c3cccc(NC(=O)COc4ccc(Cl)cc4)c3)=NO2)CN1C(=O)COc1ccc(Cl)cc1 (stereo partly specified) | 7 | -60 | 27* | -78 | -38 | 13 | 24*
O=c1/c(=C\c2cccn2-c2ccccc2)sc2nc3ccccc3n12 | 1 | -1 | -2 | -3 | 4 | / | /
CCOC(=O)Cn1c(=NC(=O)c2cc(-c3cccs3)nc3ccccc23)sc2cc(S(N)(=O)=O)ccc21 | 29 | -18 | 38* | -53 | -27 | 4 | 21*
CCOC(=O)c1cc(NC(=O)N(C(C)C)C2CCCCC2)c(C)nc1C | 0 | 2 | -5 | 7 | 6 | / | /
O=C(N/N=C/c1cc([N+](=O)[O-])ccc1O)c1ccc(COc2ccc3c(c2)CCC3)o1 | 14 | 13 | 45* | 29 | 8 | -6 | 17
CC1NC(=S)N(Cc2ccccc2)C1=O (stereo unspecified) | 1 | 4 | 22* | 4 | 1 | 1 | 16
CC(=O)Nc1ccc(S(=O)(=O)Nc2nc3ccccc3nc2N2CCOCC2)cc1 | 3 | -4 | -1 | 3 | 1 | / | /
N#C/C(=C\c1ccc(O)c(O)c1)C(=O)c1ccc(O)c(O)c1 | 31 | 11 | 23* | 34 | 24 | 12 | 72*
O=C(CCN1C(=O)/C(=C\c2ccccc2)SC1=S)NNC(=O)c1cccnc1 | 1 | -2 | 2 | 6 | -10 | / | /
CC(=O)c1cccc(NC(=O)c2sc3nc4n(c(=O)c3c2C)CCCC4)c1 | -8 | -11 | 1 | 0 | 0 | / | /
COc1ccc(Cl)cc1NC(=S)N1CCN(C(=O)C2CCCO2)CC1 (stereo unspecified) | -4 | 3 | 0 | -9 | 4 | / | /
COc1ccccc1-c1nnc(SCC(=O)N2CCCC2)o1 | 1 | 8 | 21* | -8 | 1 | 1 | 19
Cc1cc2cc(CNC(=O)c3ccc(Br)o3)ccc2n1C | 11 | -3 | 22* | -1 | -7 | 6 | 7
CN(C)c1ccc(/C=C2/C=C(c3ccc4c(c3)CCCC4)OC2=O)cc1 | 3 | 5 | 5 | 1 | -5 | / | /
Cc1ccc(S(=O)(=O)N(C)c2ccc(OCC(=O)Nc3nc4ccccc4s3)cc2)cc1 | 13 | -31 | 21* | -49 | -13 | 5 | 0
CCOC(=O)Nc1nc(C)c(C(=O)c2ccc(Cl)cc2)s1 | 6 | -10 | 7 | 2 | -1 | / | /
O=C(Cc1ccccc1)N/N=C/c1cc(Br)cc(Cl)c1O | 14 | 14 | 30* | 18 | 5 | -14 | 18
C/C(=N\NC(=O)c1cc(C2CC2)nc2ccccc12)c1ccc(O)cc1O | 7 | 8 | 22* | 15 | 8 | -12 | 24*
COc1ccc(-c2cc(C(=O)OCC(=O)c3c(N)n(C)c(=O)n(C)c3=O)c3ccccc3n2)cc1 | 0 | -10 | 0 | -1 | 2 | / | /
CCSc1nnc(-c2ccco2)n1C | -1 | 3 | / | / | -2 | / | /
S=c1[nH]nc(-c2n[nH]c3c2CCC3)n1/N=C/C=C/c1ccco1 | 9 | 1 | 27* | / | 14 | 9 | 11
SMILES | rCAG binder | SIAE inh | TCR-CD3 inh | HTRA1 inh | mABHD4 FP | BSA probe FL | TCR-CD3 inh conf
Cc1ccc[n+](-c2[nH]c(=O)sc2/C=N/NC(=O)c2ccccc2[O-])c1 | 3 | -4 | 19* | 6 | 3 | -14 | 1
COc1ccc(C(=O)C=CNNC(=O)c2ccc(Cl)cc2)cc1 | 7 | 5 | 22* | 31 | -2 | -3 | 24*
Cc1cc2cc(CNC(=O)c3ccc(S(=O)(=O)N4CCCCC4)cc3)ccc2[nH]1 | 18 | -1 | 20* | -12 | 24 | -2 | -2
O=c1c2c(-c3ccc(Cl)cc3)csc2ncn1/N=C/c1cccc([N+](=O)[O-])c1O | 9 | 7 | 30* | 11 | 7 | -11 | 29*
CN(C)c1ccccc1-c1cc(NC=O)c2ncc(-c3cccc(C(F)(F)F)c3)n2c1 | -31 | 31* | 37* | / | 73* | 9 | 12
O=C(NCC(O)c1ccc([N+](=O)[O-])cc1)C1=COCCO1 (stereo unspecified) | 0 | 2 | + | 1 | 0 | 0 | 1
CCn1c(=O)c(C(=O)Nc2ncccc2O)c(O)c2ccccc21 | 5 | 0 | 34* | 2 | -1 | -2 | 15
CC1(C)c2ccccc2N2CCC(=O)NC21/C=C/c1ccco1 (stereo unspecified) | 0 | -5 | 19* | 9 | -9 | 3 | 8
C=CCn1c(SCC(=O)NCc2ccco2)nnc1C1CCCCC1 | -1 | -1 | 20* | 4 | -6 | 3 | -1
O=C(O)c1ccc2nc(-c3ccccc3)c(-c3ccccc3)nc2c1 | 7 | -7 | 4 | 3 | -15 | / | /
Nc1ccc(N(CCO)CCO)cc1 | -10 | 15 | 27* | 29 | 22 | 19 | 12
COc1ccccc1OCC(=O)N/N=C/c1c(O)ccc2ccccc12 | 10 | 5 | 20* | 4 | 21 | -9 | 18
CSC1=NC(C)N2C(SC)=NC(C)N12 (stereo unspecified) | 1 | -1 | 7 | -5 | 1 | / | /
COc1ccc(OC)c(S(=O)(=O)N2Cc3ccccc3CC2C(=O)Nc2nccs2)c1 (stereo unspecified) | -2 | 1 | 5 | 5 | 2 | / | /
Cc1cccc(C)c1NC(=O)COC(=O)c1c2c(nc3ccccc13)/C(=C\c1ccc3c(c1)OCO3)CCC2 | i | 22* | 58* | -17 | 26 | 49* | 30*
C=CCN(c1ccccc1OC)S(=O)(=O)c1cccc(C(=O)OCC(=O)c2c[nH]c3ccccc23)c1 | 18 | -111 | 44* | -87 | -88 | 1 | 2
